Reference: PMC3102533 (ChemMedChem, 2009)

Biological target: T1, recombinant Lyp (Homo sapiens, UniProt Q9Y2R2)
T1 sequence (Q9Y2R2 2-309): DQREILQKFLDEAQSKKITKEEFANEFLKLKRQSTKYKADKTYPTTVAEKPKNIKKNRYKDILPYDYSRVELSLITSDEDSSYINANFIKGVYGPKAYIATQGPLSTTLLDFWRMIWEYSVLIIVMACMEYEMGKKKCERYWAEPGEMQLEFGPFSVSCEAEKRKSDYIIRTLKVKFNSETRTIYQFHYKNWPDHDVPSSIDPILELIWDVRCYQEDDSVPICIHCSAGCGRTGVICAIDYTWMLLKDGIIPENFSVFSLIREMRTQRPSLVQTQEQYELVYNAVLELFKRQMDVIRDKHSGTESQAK
Assay: Lyp enzymatic assay, IC50 measurements
Assay type: biochemical
Conditions: compared with compound 7 (analogue lacks the nitro group)
Procedure, shortened: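 GST-fused Lyp catalytic domain (residues 2–309) was expressed in E. coli BL21 DE3 and purified by glutathione affinity and Superdex S-200. DiFMUP hydrolysis was measured at 48 μM substrate (Km) and 30°C in 20 mM Bis-Tris pH 6.0 (ionic strength 20 mM, NaCl) with 1 mM DTT, 1% PEG 8000 and 5% DMSO. Initial rates were read at ex 360/em 460 nm and corrected with a no-enzyme control. IC50 came from fitting relative activity against inhibitor concentration.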

In the case of `O=C(Nc1ccc(I)cc1C(=O)O)c1ccccc1` [2-benzamido-5-iodobenzoic acid], the “fold less inhibitory activity against Lyp” value is reported as 157 fold.
